From PubChem
Most compounds without a hit are left out; they make up all but 2.9% or so of the library.
IMP-1 inhibitor – blocks Pseudomonas aeruginosa IMP-1 metallo-beta-lactamase; purified IMP-1, nitrocefin hydrolysis, epi-absorbance fluorescence; inhibition, % at 5.6 µM; 0.45% of 290,000 active; AID 1556;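 active = inhibition above the mean plus 3 SD of all compounds in the same screening run, cut at about 4.5% in these data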;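 note: 0% = IMP-1 with DMSO and 100% = DMSO wells lacking enzyme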
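System: Purified IMP-1 | Read-out basis: Percent enzyme inhibition | Controls: IMP-1 with DMSO as 0%, enzyme-free DMSO as 100% | Replicates: One well per compound | Doses: 5.6 µM nominal single concentration | Detection: Epi-absorbance fluorescence, 480 nm excitation, 530 nm emission | Incubation: 25 °C, 15 min preincubation, 25 min reaction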
NALP1 yeast inh – inhibitors of NALP1 inflammasome in yeast; 0.61% of 280,000 active; inhibition, % at 10 µM; S. cerevisiae NALP1/ASC/caspase-1 growth, X-gal OD620, 72 h; in the data active = inhibition mostly above about 24%, no sharp cut-off; inactive = mostly below about 32%
Mot1-301 SUMO – blocks SUMOylation pathway, rescuing yeast Mot1-301 growth; S. cerevisiae Mot1-301 growth rescue, ATP luminescence, 38.5C; percent above DMSO median, 100 means doubled; growth rescue, % at 18.8 µM; 1% of 320,000 active; AID 2716;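 active = every valid replicate shows activation above 250% relative to neutral control wells; inactive = the rest, any valid replicate at or below 250%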;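 note: OY570 slx delta 5 strain wells were the positive control but not used for scaling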
VIM-2 inh – blocks Pseudomonas aeruginosa VIM-2 metallo-beta-lactamase; purified VIM-2, nitrocefin hydrolysis, epi-absorbance fluorescence; inhibition, % at 5.6 µM; 0.89% of 290,000 active; AID 1527;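 active = inhibition above the mean of all tested compounds plus 3 SD, cutoff set per screening run, cut at about 7.5% in these data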;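 note: red hydrolysis product quenches plate fluorescence so inhibitors raise well fluorescence; 0% = enzyme with DMSO and 100% = DMSO without enzyme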
DNA FID counter – counter-screen for HCV NS3 helicase inhibitors: DNA intercalator displacement. DNA fluorescent intercalator displacement, fluorescence. inhibition, % at 7.9 µM. 0.17% of 290,000 active. AID 1845; in the data active = inhibition above about 37%;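 note: 0% = vehicle and 100% = reference compound; higher means more ethidium bromide displaced from hairpin DNA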
UBC9 SUMO inh – inhibitors of human SUMOylation (UBC9). inhibition, % at 35 µM. HTRF SUMOylation assay, SAE1/SAE2 + UBC9, in vitro. P63279. 0.36% of 290,000 active; in the data active = inhibition above about 50%, passing the limit was not always enough
Target sequence (P63279 whole entry, looked up): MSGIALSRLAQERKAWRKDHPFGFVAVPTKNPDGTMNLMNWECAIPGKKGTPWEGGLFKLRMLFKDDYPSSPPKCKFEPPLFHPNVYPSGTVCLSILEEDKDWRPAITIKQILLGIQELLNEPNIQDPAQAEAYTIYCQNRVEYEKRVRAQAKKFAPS
* = called active by the depositor; / = not tested or not shown.

SMILES	IMP-1 inhibitor	NALP1 yeast inh	Mot1-301 SUMO	VIM-2 inh	DNA FID counter	UBC9 SUMO inh
Cc1ccccc1NC(=O)CCS(=O)(=O)c1ccc(Br)cc1	2	23	-29	-1	-6	-5
COc1ccccc1N1CCN(Cc2cnc3ccc(Cl)cn23)CC1	-2	16	/	-3	-19	-7
Cc1ccc(N=Cc2cc(Cc3ccccc3Cl)cc([N+](=O)[O-])c2O)c(O)c1	6.3*	7	23	-2	-11	44
Cc1nnc(SCC(=O)Nc2nc(-c3ccccc3)cs2)n1N	-4	26	-16	-3	-3	18
O=C(Nc1cccc(-c2ccc(N3CCCCC3)nn2)c1)c1ccco1	/	/	136	/	/	/
C/C(=N\NC(=O)c1cc2ccccc2cc1O)c1cc2ccccc2o1	-4	1	8	-2	-8	56*
O=C(NC1=C(Nc2ccc(Cl)cc2)C(=O)c2ccccc2C1=O)c1ccccc1	-1	26	18	1	8	20
O=C1c2cccc3c(O)ccc(c23)C(=O)N1Cc1ccccc1	4	-8	-1	11*	-11	32
COc1cccc(-c2cc(C(=O)N3CCN(Cc4ccc5c(c4)OCO5)CC3)on2)c1	-3	12	49	-2	-21	0
Cc1nn(C)c(C)c1NC(=O)COc1ccc(Cl)cc1Br	/	/	-11	/	/	/
COc1ccc(/C=C/C(=O)OC(C)CN2CCCCC2)cc1 (centres undefined)	-5	8	-6	-1	5	1
N#CC1=C(N)NC(SCC(=O)O)=C(C#N)C12CCCC2	-1	24	-2	-3	-3	12
COc1ccc(/C=C2/N=C(c3cccs3)OC2=O)cc1OC(C)C	-4	3	892*	-2	-14	6
Cn1c(=O)c2c(SCC(=O)N3CCOCC3)nc(-c3ccccc3F)nc2n(C)c1=O	-2	-2	11	7.9*	-19	15
CN(C)c1ccc(/C=C/c2cc[n+]([O-])cc2)cc1	6.4*	6	11	2	-4	46
O=C(CCc1nnc(CCCCc2ccccc2)o1)NCCC1CCCCO1 (centres undefined)	0	-1	2	3	-20	-9
CC(C)CCNC(=O)NC(=O)COc1ccccc1C#N	5.4*	-5	-6	-1	-15	1
COc1ccc(CNC(=O)Cn2nc(Cc3cccnc3)c3ccccc3c2=O)cc1	-2	-16	439*	-1	-11	10
CCc1ccccc1NC(=O)CC(NCc1ccccc1)C(=O)O (centres undefined)	-3	2	5	-3	-5	17
Cc1onc(C(N)=O)c1C(=O)Nc1ncc(C(F)(F)F)cc1Cl	-4	5	696	-3	13	-8
CC(C)(C)c1ccc(C(=O)CC(Sc2ccc(Cl)cc2)C(=O)O)cc1 (centres undefined)	0	9	533*	-1	-9	33
CCOc1ccc(OCCCCN(C)C)cc1	35*	-6	-10	3	14	4
O=C(Nc1cccc(Cl)c1)Nn1cnnc1	0	13	-5	-1	-1	51*
CN(C)CCCOC(=O)COc1ccc(C(C)(C)C)cc1	-1	18	-15	-1	0	-2
Cc1c(CC(=O)N2CCN(C(=O)C3COc4ccccc4O3)CC2)c(=O)oc2c(C)c(O)ccc12 (centres undefined)	-1	16	17	-1	-54	50*
SMILES	IMP-1 inhibitor	NALP1 yeast inh	Mot1-301 SUMO	VIM-2 inh	DNA FID counter	UBC9 SUMO inh
O=C(CCN1C(=O)C2CC=C(Cl)CC2C1=O)NC1CCCCC1 (centres undefined)	-5	42*	-7	-2	-2	-12
COc1cccc(C(=O)N=c2sc3cc(S(C)(=O)=O)ccc3n2C)c1	-2	22	-12	-2	-7	6
Cc1c(NC(=O)COC(=O)c2cc3c4ccccc4n(C)c3s2)c(=O)n(-c2ccccc2)n1C	4.8*	5	188	3	1	35
O=C(c1cncc(Br)c1)N1CCN(S(=O)(=O)c2ccc(Cl)cc2)CC1	-2	-2	306*	1	-31	-17
O=C(O)c1ccc(-c2noc(-c3cccc(Cl)c3)n2)cc1	/	/	-1	/	/	/
COC(CNC(=O)C1CCC(CNS(=O)(=O)c2c(C)cc(C)cc2C)CC1)OC (centres undefined)	-2	20	-25	-3	-42	-4
